In ChEMBL document CHEMBL1121745, “New dimeric analogues of ethidium; synthesis, interaction with DNA, and antitumor activity” (J Med Chem, 1981):

What was measured:
L1210 [1] = assay: Inhibition of incorporation of tritiated uridine in the RNA of actively growing L1210 cells; settings: Mus musculus
L1210 [2] = assay: Inhibition of incorporation of tritiated thymidine in the DNA of actively growing L1210 cells; assay type: functional, cell-based; settings: Mus musculus
Summary of the method: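 Actively growing L1210 cells are exposed to the drug, dissolved first in Me₂SO (final Me₂SO 1%). Incorporation of tritiated thymidine into DNA or tritiated uridine into RNA is measured. IC₅₀ is the concentration giving 50% reduction in incorporation.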

P388 [3] = assay: Antitumor activity in mice against leukemia P388 cells at 3.4 uM/kg was expressed as ratio average survival time; assay type: functional, Mus musculus
Summary of the method: (§1)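 Mice bearing P388 leukemia were tested under NCI protocols, with doses given in µmol/kg. Toxicity was evaluated on day 5. Efficacy is reported as T/C, the mean survival time of treated mice divided by that of untreated controls, ×100. Values are usually the average of two tests. A T/C above 120 was taken as activity.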

P388 [4] = assay: Antitumor activity in mice against leukemia P388 cells at 0.43 survival time; assay type: functional, Mus musculus
Summary of the method: as §1

P388 [5] = assay: Antitumor activity in mice against leukemia P388 cells at 0.43 uM/kg; assay type: functional, Mus musculus
Summary of the method: (§2)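 Mouse survival assay run under NCI protocols. Activity is expressed as T/C: average survival time of treated mice over untreated mice × 100. Values are usually the average of two tests. Toxicity is evaluated on day 5. A T/C above 120 is taken as activity.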

P388 [6] = assay: Antitumor activity in mice against leukemia P388 cells at 1.7 uM/kg; assay type: functional, Mus musculus
Summary of the method: as §2

B16 [7] = assay: Antitumor activity in mice against melanoma B16 cells at 1.1 uM/kg was expressed as ratio of average survival time; assay type: functional, Mus musculus
B16 [8] = assay: Antitumor activity in mice against melanoma B16 cells at 1.1 uM/kg; assay type: functional, Mus musculus
Summary of the method: as §2

B16 [9] = assay: Antitumor activity in mice against melanoma B16 cells at 2.2 uM/kg; assay type: functional, Mus musculus
Summary of the method: as §2

B16 [10] = assay: Antitumor activity in mice against melanoma B16 cells at 0.55 uM/kg; assay type: functional, Mus musculus
Summary of the method: as §2

P388 [11] = assay: Antitumor activity in mice against leukemia P388 cells at 0.85 uM/kg; assay type: functional, Mus musculus
Summary of the method: as §2

P388 [12] = assay: Antitumor activity in mice against leukemia P388 cells at 1.7 uM/kg was expressed as ratio of average survival time; assay type: functional, Mus musculus
Summary of the method: as §1

P388 [13] = assay: Antitumor activity in mice against leukemia P388 cells at 3.4 uM/kg; assay type: functional, Mus musculus
Summary of the method: as §2

P388 [14] = assay: Antitumor activity in mice against leukemia P388 cells at 0.85 uM/kg was expressed as ratio of average survival time; assay type: functional, Mus musculus
Summary of the method: as §1

B16 [15] = assay: Antitumor activity in mice against melanoma B16 cells at 2.2 uM/kg was expressed as ratio of average survival time; assay type: functional, Mus musculus
B16 [16] = assay: Antitumor activity in mice against melanoma B16 cells at 0.55 uM/kg was expressed as ratio of average survival time; assay type: functional, Mus musculus
B16 [17] = assay: Antitumor activity in mice against melanoma B16 cells at 17.1 uM/kg was expressed as ratio of average survival time; assay type: functional, Mus musculus
P388 [18] = assay: Antitumor activity in mice against leukemia P388 cells at 17.9 uM/kg; assay type: functional, Mus musculus
Summary of the method: as §1

P388 [19] = assay: Antitumor activity in mice against leukemia P388 cells at 4.5 umol/kg was expressed as ratio of average survival time; assay type: functional, Mus musculus
Summary of the method: as §1

P388 [20] = assay: Antitumor activity in mice against leukemia P388 cells at 4.5 umol/kg; assay type: functional, Mus musculus
Summary of the method: as §1

P388 [21] = assay: Antitumor activity in mice against leukemia P388 cells at 8.9 uM/kg was expressed as ratio of average survival time; assay type: functional, Mus musculus
Summary of the method: as §1

P388 [22] = assay: Antitumor activity in mice against leukemia P388 cells at 17.9 survival time; assay type: functional, Mus musculus
Summary of the method: as §1

P388 [23] = assay: Antitumor activity in mice against leukemia P388 cells at 8.9 uM/kg; assay type: functional, Mus musculus
Summary of the method: as §1

B16 [24] = assay: Antitumor activity in mice against melanoma B16 cells at 34.2 uM/kg was expressed as ratio of average survival time; assay type: functional, Mus musculus
B16 [25] = assay: Antitumor activity in mice against melanoma B16 cells at 8.6 uM/kg was expressed as ratio of average survival time; assay type: functional, Mus musculus
P388 [26] = assay: Antitumor activity in mice against leukemia P388 cells at 0.86 uM/kg; assay type: functional, Mus musculus
Summary of the method: as §2

P388 [27] = assay: Antitumor activity in mice against leukemia P388 cells at 0.86 survival time; assay type: functional, Mus musculus
Summary of the method: as §1

P388 [28] = assay: Antitumor activity in mice against leukemia P388 cells at 0.21 survival time; assay type: functional, Mus musculus
Summary of the method: as §1

P388 [29] = assay: Antitumor activity in mice against leukemia P388 cells at 1.7 umol/kg; assay type: functional, Mus musculus
Summary of the method: as §2

P388 [30] = assay: Antitumor activity in mice against leukemia P388 cells at 1.7 umol/kg was expressed as ratio of average survival time; assay type: functional, Mus musculus
Summary of the method: as §1

P388 [31] = assay: Antitumor activity in mice against leukemia P388 cells at 0.22 umol/kg; assay type: functional, Mus musculus
Summary of the method: as §2

P388 [32] = assay: Antitumor activity in mice against leukemia P388 cells at 0.05 umol/kg was expressed as ratio of average survival time; assay type: functional, Mus musculus
Summary of the method: as §1

B16 [33] = assay: Antitumor activity in mice against melanoma B16 cells at 0.04 uM/kg; assay type: functional, Mus musculus
Summary of the method: as §2

P388 [34] = assay: Antitumor activity in mice against leukemia P388 cells at 0.05 umol/kg; assay type: functional, Mus musculus
Summary of the method: as §2

P388 [35] = assay: Antitumor activity in mice against leukemia P388 cells at 0.11 umol/kg; assay type: functional, Mus musculus
Summary of the method: as §2

B16 [36] = assay: Antitumor activity in mice against melanoma B16 cells at 0.17 umol/kg was expressed as ratio of average survival time; assay type: functional, Mus musculus
B16 [37] = assay: Antitumor activity in mice against melanoma B16 cells at 0.09 uM/kg was expressed as ratio of average survival time; assay type: functional, Mus musculus
B16 [38] = assay: Antitumor activity in mice against melanoma B16 cells at 0.09 uM/kg; assay type: functional, Mus musculus
Summary of the method: as §2

P388 [39] = assay: Antitumor activity in mice against leukemia P388 cells at 0.11 umol/kg was expressed as ratio of average survival time; assay type: functional, Mus musculus
Summary of the method: as §1

B16 [40] = assay: Antitumor activity in mice against melanoma B16 cells at 0.04 uM/kg was expressed as ratio of average survival time; assay type: functional, Mus musculus
P388 [41] = assay: Antitumor activity in mice against leukemia P388 cells at 0.22 umol/kg was expressed as ratio of average survival time; assay type: functional, Mus musculus
Summary of the method: as §1

B16 [42] = assay: Antitumor activity in mice against melanoma B16 cells at 0.16 uM/kg was expressed as ratio of average survival time; assay type: functional, Mus musculus
P388 [43] = assay: Antitumor activity in mice against leukemia P388 cells at 1.4 uM/kg was expressed as ratio of average survival time; assay type: functional, Mus musculus
P388 [44] = assay: Antitumor activity in mice against leukemia P388 cells at 1.3 uM/kg was expressed as ratio of average survival time; assay type: functional, Mus musculus

What does the source list for COc1cccc(-c2c3cc(N)ccc3c3ccc(N)cc3[n+]2C)c1?
IC50 (L1210 [1]): 10 µM; IC50 (L1210 [2]): 25 µM

What does the source list for C[n+]1c(-c2cccc(OCCOCCOc3cccc(-c4c5cc(N)ccc5c5ccc(N)cc5[n+]4C)c3)c2)c2cc(N)ccc2c2ccc(N)cc21.[Br-].[Br-]?
T/C (P388 [3]): 152%; T/C (P388 [4]): 124%; T/C (P388 [5]): 20; T/C (P388 [6]): 28; T/C (B16 [7]): 127%; IC50 (L1210 [1]): 16 µM; T/C (B16 [8]): 127; T/C (B16 [9]): 142; T/C (B16 [10]): 109; T/C (P388 [11]): 37; T/C (P388 [12]): 156%; T/C (P388 [13]): 39; T/C (P388 [14]): 132%; IC50 (L1210 [2]): 187 µM; T/C (B16 [15]): 142%; T/C (B16 [16]): 109%

What does the source list for CC[n+]1c(-c2ccccc2)c2cc(N)ccc2c2ccc(N)cc21.[Cl-]?
T/C (B16 [17]): 112%; T/C (P388 [18]): 24; T/C (P388 [19]): 135%; T/C (P388 [20]): 10; T/C (P388 [21]): 150%; IC50 (L1210 [1]): 11 µM; T/C (P388 [22]): 149%; T/C (P388 [23]): 18; T/C (B16 [24]): 135%; IC50 (L1210 [2]): 31 µM; T/C (B16 [25]): 108%

Which T/C (P388 [26]) does the source give for C[n+]1c(-c2cccc(OCCCCCCCCCCOc3cccc(-c4c5cc(N)ccc5c5ccc(N)cc5[n+]4C)c3)c2)c2cc(N)ccc2c2ccc(N)cc21.[Cl-].[Cl-] here?
Its T/C is 15.

What about the T/C (P388 [27]) of the same compound?
Its T/C is 160%.

What about the T/C (P388 [4]) of the same compound?
Its T/C is 156%.

And the T/C (P388 [28])?
The T/C was 141%.

And the T/C (P388 [29])?
The T/C was 33.

And the T/C (P388 [30])?
Its T/C is 158%.

What about the IC50 (L1210 [1]) of the same compound?
The IC50 was 0.3 µM.

And the IC50 (L1210 [2])?
Its IC50 is 1.7 µM.

What does the source list for C[n+]1c(-c2cccc(OCCCCCCCOc3cccc(-c4c5cc(N)ccc5c5ccc(N)cc5[n+]4C)c3)c2)c2cc(N)ccc2c2ccc(N)cc21.[Br-].[Br-]?
T/C (P388 [31]): 40; T/C (P388 [32]): 120%; T/C (B16 [33]): 116; T/C (P388 [34]): 5; T/C (P388 [35]): 13; T/C (B16 [36]): 138%; IC50 (L1210 [1]): 0.6 µM; T/C (B16 [37]): 136%; T/C (B16 [38]): 136; T/C (P388 [39]): 126%; T/C (B16 [40]): 116%; T/C (P388 [41]): 120%; IC50 (L1210 [2]): 12 µM; T/C (B16 [42]): 134%

With COc1cccc2c1C(=O)c1c(O)c3c(c(O)c1C2=O)C[C@@](O)(C(C)=O)C[C@@H]3O[C@H]1C[C@H](N)[C@H](O)[C@H](C)O1 [DAUNORUBICIN] as the compound, how does the T/C (P388 [43]) read?
The T/C was 160.

For COc1cccc2c1C(=O)c1c(O)c3c(c(O)c1C2=O)C[C@@](O)(C(=O)CO)C[C@@H]3O[C@H]1C[C@H](N)[C@H](O)[C@H](C)O1 [DOXORUBICIN], which T/C (P388 [44]) is on record?
The T/C was 197.
